From publication PMC8530978 (Bioorganic chemistry, 2021)

Key:
[1] = test system: NCI sixty human tumor cell line panel; test: NCI sixty human tumor cell line panel, single dose 10 μM; type: cell-based; conditions: Homo sapiens; for activity at 10 µM: read-out: Mean % growth at 10 μM
[2] = test system: HCT 116 cells; test: MTS reduction assay, antiproliferative activity on HCT 116; type: cell-based; conditions: Homo sapiens, HCT-116, 96 h
Procedure, shortened: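 HCT116 cells grown in McCoy's 5A with 10% FBS (37 °C, 5% CO2), seeded at 3 × 10^3/well in triplicate and left to adhere overnight. Exposed to test compound at 0.01–100 μM, or DMSO, for 96 h. MTS reagent added for 2 h at 37 °C; absorbance read at 490 nm. Curves of log(concentration) vs response fitted with a variable Hill slope.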

[3] = test system: histone H3 acetylation and tubulin acetylation in HCT116 cells; test: Western blot of histone H3 and tubulin acetylation in HCT116 cells; type: cell-based, human; conditions: HCT116, 24 h, IPEs up to highest concentration 25 μM
Procedure, shortened: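 HCT116 cells (2 × 10^6 per T-25 flask) adhered overnight, then given test compound at 1, 10 or 25 μM, or DMSO, for 24 h. Lysed in RIPA; protein measured by BCA. Acetyl-histone H3 and acetyl-tubulin immunoblotted, detected with fluorescent secondary antibodies on an Odyssey scanner.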

[4] = molecular target: HDAC1 (Homo sapiens, UniProt Q13547); test: HDAC-Glo inhibitor testing with recombinant HDAC1; type: biochemical
HDAC1, sequence (Q13547 whole entry): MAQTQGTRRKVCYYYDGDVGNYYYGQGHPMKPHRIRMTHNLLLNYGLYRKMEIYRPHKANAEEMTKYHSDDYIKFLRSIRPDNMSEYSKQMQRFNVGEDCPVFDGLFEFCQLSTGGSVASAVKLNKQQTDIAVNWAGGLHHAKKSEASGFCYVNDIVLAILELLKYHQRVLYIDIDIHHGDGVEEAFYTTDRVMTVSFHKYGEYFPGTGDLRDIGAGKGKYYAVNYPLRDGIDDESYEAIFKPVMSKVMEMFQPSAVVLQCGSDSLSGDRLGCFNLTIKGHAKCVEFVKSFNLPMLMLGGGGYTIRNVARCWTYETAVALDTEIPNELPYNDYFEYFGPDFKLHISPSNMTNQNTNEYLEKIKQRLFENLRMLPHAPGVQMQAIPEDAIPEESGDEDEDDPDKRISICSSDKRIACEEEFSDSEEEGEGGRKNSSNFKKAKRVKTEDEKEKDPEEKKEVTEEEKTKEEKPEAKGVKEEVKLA

[5] = molecular target: HDAC2 (Homo sapiens, UniProt Q92769); test: HDAC-Glo inhibitor testing with recombinant HDAC2; type: biochemical
HDAC2, sequence (Q92769 whole entry): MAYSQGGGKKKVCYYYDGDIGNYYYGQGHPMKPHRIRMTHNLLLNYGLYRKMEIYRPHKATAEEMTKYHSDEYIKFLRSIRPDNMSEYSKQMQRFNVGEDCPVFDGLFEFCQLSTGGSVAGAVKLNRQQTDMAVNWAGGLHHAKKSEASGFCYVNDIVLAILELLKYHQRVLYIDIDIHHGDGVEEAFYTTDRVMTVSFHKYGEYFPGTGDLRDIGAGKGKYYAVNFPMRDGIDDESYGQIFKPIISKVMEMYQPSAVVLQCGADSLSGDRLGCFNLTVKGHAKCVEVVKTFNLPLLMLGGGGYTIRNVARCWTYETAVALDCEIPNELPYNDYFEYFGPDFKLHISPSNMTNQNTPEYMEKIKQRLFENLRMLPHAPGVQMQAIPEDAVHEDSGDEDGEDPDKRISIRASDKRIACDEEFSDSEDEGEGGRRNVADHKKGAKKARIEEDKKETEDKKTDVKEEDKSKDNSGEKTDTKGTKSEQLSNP

[6] = molecular target: T1, HDAC6 (Homo sapiens, UniProt Q9UBN7); test: HDAC-Glo inhibitor testing with recombinant HDAC6; type: biochemical
T1 sequence (Q9UBN7 1-1215): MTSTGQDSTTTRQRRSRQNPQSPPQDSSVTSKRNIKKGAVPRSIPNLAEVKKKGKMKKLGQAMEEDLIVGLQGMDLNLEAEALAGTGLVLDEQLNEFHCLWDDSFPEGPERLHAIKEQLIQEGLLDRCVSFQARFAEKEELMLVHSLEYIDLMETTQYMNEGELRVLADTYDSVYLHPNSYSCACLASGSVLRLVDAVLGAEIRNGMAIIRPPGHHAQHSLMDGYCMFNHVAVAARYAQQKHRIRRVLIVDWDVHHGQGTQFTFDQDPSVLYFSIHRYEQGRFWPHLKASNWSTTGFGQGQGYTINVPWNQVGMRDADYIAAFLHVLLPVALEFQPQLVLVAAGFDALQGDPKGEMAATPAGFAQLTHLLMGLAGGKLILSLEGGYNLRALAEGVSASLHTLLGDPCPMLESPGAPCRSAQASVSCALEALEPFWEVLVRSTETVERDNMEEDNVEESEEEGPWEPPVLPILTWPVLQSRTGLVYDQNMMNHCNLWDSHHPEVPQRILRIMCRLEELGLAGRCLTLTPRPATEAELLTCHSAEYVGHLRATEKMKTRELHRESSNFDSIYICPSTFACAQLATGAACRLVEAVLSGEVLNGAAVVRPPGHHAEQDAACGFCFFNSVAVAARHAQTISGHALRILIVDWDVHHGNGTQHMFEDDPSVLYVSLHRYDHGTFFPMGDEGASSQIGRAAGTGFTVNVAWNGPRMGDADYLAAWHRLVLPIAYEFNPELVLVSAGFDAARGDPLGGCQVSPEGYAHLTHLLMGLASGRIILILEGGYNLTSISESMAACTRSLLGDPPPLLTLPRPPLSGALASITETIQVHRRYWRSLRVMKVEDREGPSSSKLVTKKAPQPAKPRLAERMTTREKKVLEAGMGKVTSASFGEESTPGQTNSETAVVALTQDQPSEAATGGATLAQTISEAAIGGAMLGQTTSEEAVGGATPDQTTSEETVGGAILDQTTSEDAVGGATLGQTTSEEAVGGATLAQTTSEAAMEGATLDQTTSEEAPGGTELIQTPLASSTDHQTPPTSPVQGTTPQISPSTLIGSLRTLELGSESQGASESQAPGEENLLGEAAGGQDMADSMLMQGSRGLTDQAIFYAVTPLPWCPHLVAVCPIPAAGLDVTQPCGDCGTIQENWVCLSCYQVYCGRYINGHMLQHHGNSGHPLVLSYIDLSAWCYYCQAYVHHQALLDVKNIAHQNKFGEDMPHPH

[7] = test system: purified HDAC isoforms (HDAC1, 2, 3, 8 and HDAC6); test: Single concentration; type: biochemical; conditions: 100 μM, HDAC1, 2, 3, 8 and 6
Procedure, shortened: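 Recombinant HDAC1, 2, 3, 6 or 8 (1 μL of enzyme stock at 3, 1, 30, 35 or 70 ng/μL respectively) in HDAC-Glo buffer, incubated 3 h at room temperature with test compound in DMSO. HDAC-Glo reagent then added; luminescence read every 3 min for 30 min. Peak signal corrected against a no-enzyme background and divided by the no-inhibitor signal to give % activity remaining.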

[8] = test system: acetylation of SMC3 in HeLaM cells; test: Western blot of SMC3 acetylation in HeLaM cells; type: cell-based; conditions: overnight treatment
Procedure, shortened: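 Acetylated SMC3 detected by immunoblot with an anti-acetyl-SMC3 antibody, HRP-conjugated secondary antibody and enhanced chemiluminescence, imaged on film.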

[9] = test system: HeLaM cells; test: Flow cytometry cell cycle analysis; type: cell-based; conditions: for cells in G2/M: 48 hours, subG1 excluded (DMSO 10%); for subG1 population: 72 hr post treatment (DMSO 14%)
Procedure, shortened: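 5 × 10^5 HeLaM cells plated, treated next day with test compound or DMSO for 24, 48 or 72 h. All cells (floating and attached) collected and fixed in 70% ethanol (final). […] 10 μg/ml, 30 min, 37 °C, then propidium iodide in PBS + 2% FBS. SubG1 gated; subG1 excluded before modeling live-cell cycle distribution.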

[10] = test system: NCI 60 cancer cell lines; test: NCI dose response assay; type: cell-based, human
[11] = molecular target: HDAC3 (Homo sapiens, UniProt O15379); test: HDAC-Glo inhibitor testing with recombinant HDAC3; type: biochemical
HDAC3, sequence (O15379 whole entry): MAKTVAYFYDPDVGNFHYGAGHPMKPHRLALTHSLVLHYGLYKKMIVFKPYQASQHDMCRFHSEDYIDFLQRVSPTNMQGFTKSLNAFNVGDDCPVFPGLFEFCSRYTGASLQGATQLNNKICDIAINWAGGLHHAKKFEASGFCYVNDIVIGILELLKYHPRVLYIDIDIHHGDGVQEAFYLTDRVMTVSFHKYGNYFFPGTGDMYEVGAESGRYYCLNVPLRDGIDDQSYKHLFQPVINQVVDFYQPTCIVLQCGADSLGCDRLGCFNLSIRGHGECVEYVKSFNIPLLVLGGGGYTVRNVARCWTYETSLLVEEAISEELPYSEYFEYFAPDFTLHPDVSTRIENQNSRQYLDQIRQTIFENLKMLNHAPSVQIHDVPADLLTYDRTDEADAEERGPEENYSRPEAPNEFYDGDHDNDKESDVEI
HDAC3, sequence (Q9Y618 395-489 partner limits assumed): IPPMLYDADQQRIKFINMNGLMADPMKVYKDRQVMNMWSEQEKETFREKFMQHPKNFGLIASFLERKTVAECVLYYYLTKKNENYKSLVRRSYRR

[12] = molecular target: T2, HDAC8 (Homo sapiens, UniProt Q9BY41); test: HDAC-Glo inhibitor testing with recombinant HDAC8; type: biochemical; conditions: for remaining activity at 100 µM: read-out: HDAC8 activity remaining
T2 sequence (Q9BY41 1-377): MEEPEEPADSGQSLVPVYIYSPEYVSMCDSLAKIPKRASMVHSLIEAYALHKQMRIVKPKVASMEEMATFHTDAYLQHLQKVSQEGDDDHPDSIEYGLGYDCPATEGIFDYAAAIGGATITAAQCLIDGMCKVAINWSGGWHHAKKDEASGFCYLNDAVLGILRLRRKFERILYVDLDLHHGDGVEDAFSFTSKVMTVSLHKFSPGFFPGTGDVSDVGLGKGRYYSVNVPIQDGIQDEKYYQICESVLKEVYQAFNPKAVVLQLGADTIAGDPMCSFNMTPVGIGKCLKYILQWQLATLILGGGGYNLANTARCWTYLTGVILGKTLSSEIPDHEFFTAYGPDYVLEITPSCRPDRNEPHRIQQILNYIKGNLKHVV

[13] = molecular target: tubulin heterodimers, purified from porcine brain (Sus scrofa, UniProt P02554); test: Turbidity-based tubulin polymerization assay; type: biochemical; conditions: 10 μM compound, 37 °C, exponential phase (DMSO 10 mOD/min)
tubulin heterodimers, purified from porcine brain, sequence (P02554 whole entry): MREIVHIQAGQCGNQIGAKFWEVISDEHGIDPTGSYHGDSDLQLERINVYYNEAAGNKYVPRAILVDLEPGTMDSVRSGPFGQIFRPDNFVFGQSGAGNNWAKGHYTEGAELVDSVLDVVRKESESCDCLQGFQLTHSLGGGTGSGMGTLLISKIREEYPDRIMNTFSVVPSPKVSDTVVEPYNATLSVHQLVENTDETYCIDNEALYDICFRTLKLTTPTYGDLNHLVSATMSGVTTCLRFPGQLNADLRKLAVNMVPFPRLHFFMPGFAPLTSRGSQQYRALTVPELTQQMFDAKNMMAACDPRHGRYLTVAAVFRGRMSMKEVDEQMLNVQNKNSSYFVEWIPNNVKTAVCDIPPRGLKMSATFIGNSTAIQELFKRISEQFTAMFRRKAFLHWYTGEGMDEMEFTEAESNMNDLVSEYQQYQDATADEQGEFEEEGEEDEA
tubulin heterodimers, purified from porcine brain, sequence (P02550 whole entry partner): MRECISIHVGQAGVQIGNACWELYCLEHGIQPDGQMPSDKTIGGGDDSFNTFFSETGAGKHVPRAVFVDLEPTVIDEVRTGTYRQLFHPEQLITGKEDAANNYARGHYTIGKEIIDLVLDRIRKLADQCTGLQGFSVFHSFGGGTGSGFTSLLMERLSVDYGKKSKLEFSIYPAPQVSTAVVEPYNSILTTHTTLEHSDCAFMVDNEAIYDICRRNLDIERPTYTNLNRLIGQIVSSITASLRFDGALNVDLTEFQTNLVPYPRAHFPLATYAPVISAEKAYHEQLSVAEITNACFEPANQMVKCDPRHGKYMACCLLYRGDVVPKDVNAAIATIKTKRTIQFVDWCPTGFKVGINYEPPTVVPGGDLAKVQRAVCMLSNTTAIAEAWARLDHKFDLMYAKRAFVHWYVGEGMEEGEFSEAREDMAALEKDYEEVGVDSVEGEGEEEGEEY

[14] = test system: mitotic spindle of HeLaM cells; type: cell-based; conditions: compound 10 μM + MG132 + ZM447439 (DMSO+MG132+ZM447439 3%)

| Compound | activity at 10 µM [1] [%] | GI50 [2] [µM] | global histone H3 acetylation and tubulin acetylation [3] | IC50 [4] [µM] | IC50 [5] [µM] | IC50 [6] [µM] | IC50 [11] [µM] | IC50 [12] [µM] | also measured |
| --- | --- | --- | --- | --- | --- | --- | --- | --- | --- |
| Cc1ccc(NC(=O)Cc2ccc(/C=C/C(=O)c3ncc[nH]3)cc2)cc1 [IPE-3, (E)-2-(4-(3-(1H-Imidazol-2-yl)-3-oxoprop-1-en-1-yl)phenyl)-N-(p-tolyl)acetamide] | 41.3 | 6.85 | – | – | – | – | – | – | – |
| Cn1ccnc1C(=O)/C=C/c1ccc(CC(=O)Nc2ccc(F)cc2)cc1 [IPE-19, (E)-N-(4-Fluorophenyl)-2-(4-(3-(1-methyl-1H-imidazol-2-yl)-3-oxoprop-1-en-1-yl)phenyl)acetamide] | 33.1 | 6.56 | no increase in global histone acetylation or tubulin acetylation | – | – | – | – | – | – |
| O=C(Cc1ccc(/C=C/C(=O)c2ncc[nH]2)cc1)Nc1ccc(Cl)cc1 [IPE-8, (E)-2-(-4(3-(1H-imidazol-2-yl)-3-oxoprop-1-en-1-yl)phenyl)-N-(4-chlorophenyl)acetamide] | 21.1 | 5.14 | – | > 100 | > 100 | > 100 | – | – | activity remaining, each HDAC isoform [7]: 20–80%; SMC3 acetylation [8]: no effect on SMC3 acetylation; cells in G2/M [9]: 33%; subG1 population [9]: 59% |
| Nc1ccccc1NC(=O)c1ccc(CNC(=O)OCc2cccnc2)cc1 [MS275, reference compound] | – | – | dramatically increased | – | – | – | – | – | – |
| O=C(Cc1ccc(/C=C/C(=O)c2ncc[nH]2)cc1)Nc1ccc(Br)cc1 [IPE-9, (E)-2-(-4(3-(1H-imidazol-2-yl)-3-oxoprop-1-en-1-yl)phenyl)-N-(4-bromophenyl)acetamide] | 17.9 | – | – | – | – | – | – | – | GI50, all but two of the cell lines each in the leukemia and colon cancer panels [10]: sub-micromolar |
| Cn1ccnc1C(=O)/C=C/c1ccc(CC(=O)Nc2c(F)c(F)c(F)c(F)c2F)cc1 [IPE-25, (E)-2-(4-(3-(1-methyl-1H-imidazol-2-yl)-3-oxoprop-1-en-1-yl)phenyl)-N-(perfluorophenyl)acetamide] | 61.4 | – | – | 12 ± 1 | 8.9 ± 0.6 | 8.6 ± 4.9 | 16 ± 1 | 9 ± 0.5 | – |
| CC(=O)O[C@H]1C(=O)[C@@]2(C)[C@H]([C@H](OC(=O)c3ccccc3)[C@]3(O)C[C@H](OC(=O)[C@H](O)[C@@H](NC(=O)c4ccccc4)c4ccccc4)C(C)=C1C3(C)C)[C@]1(OC(C)=O)CO[C@@H]1C[C@@H]2O [Taxol, reference compound] | – | – | – | – | – | – | – | – | Vmax of tubulin polymerization [13]: higher Vmax than DMSO |
| O=C(CCCCCCC(=O)Nc1ccccc1)NO [SAHA, reference compound] | – | – | dramatically increased | – | – | – | – | – | cells in G2/M [9]: 8.2%; subG1 population [9]: 37%; spindle collapse [14]: did not produce the same aberrant spindle |
| Cn1ccnc1C(=O)/C=C/c1ccc(CC(=O)Nc2cc(C(F)(F)F)cc(C(F)(F)F)c2)cc1 [IPE-26, (E)-N-(3,5-bis(trifluoromethyl)phenyl)-2-(4-(3-(1-methyl-1H-imidazol-2-yl)-3-oxoprop-1-en-1-yl)phenyl)acetamide] | 69 | – | – | > 200 | > 100 | > 100 | > 200 | 15 ± 1 | remaining activity at 100 µM [12]: 20 to 60% |
| Cn1ccnc1C(=O)/C=C/c1ccc(CC(=O)Nc2ccc(Br)cc2)cc1 [IPE-18, (E)-N-(4-Bromophenyl)-2-(4-(3-(1-methyl-1H-imidazol-2-yl)-3-oxoprop-1-en-1-yl)phenyl)acetamide] | 19.9 | – | – | > 100 | > 100 | > 100 | > 100 | > 100 | – |
| Cn1ccnc1C(=O)/C=C/c1ccc(CC(=O)Nc2ccccc2)cc1 [IPE-16, (E)-2-(4-(3-(1-Methyl-1H-imidazol-2-yl)-3-oxoprop-1-en-1-yl)phenyl)-N-phenylacetamide] | 15.9 | 5.91 | no increase in global histone acetylation or tubulin acetylation | – | – | – | – | – | spindle collapse [14]: phenotype was reproduced |
| Cn1ccnc1C(=O)/C=C/c1ccc(CC(=O)Nc2ccc(S(F)(F)(F)(F)F)cc2)cc1 [IPE-22, (E)-2-(4-(3-(1-Methyl-1H-imidazol-2-yl)-3-oxoprop-1-en-1-yl)phenyl)-N-(4-(pentafluoro-λ^6-sulfanyl)phenyl)acetamide] | -18.8 | – | – | > 200 | > 200 | > 200 | > 200 | 3 ± 0.2 | inhibition at 10 µM ([1]; read-out: growth inhibition at 10 μM): 100%; fold selectivity for HDAC8 compared to the other isoforms ([12]; from IC50 values, other isoforms >200 μM): ≥ 67 fold; remaining activity at 100 µM [12]: 20 to 60%; GI50, all leukemia cell lines [10]: upper nanomolar; spindle collapse [14]: phenotype was reproduced |
| Cn1ccnc1C(=O)/C=C/c1ccc(CC(=O)Nc2cc(F)c(F)c(F)c2)cc1 [IPE-24, (E)-2-(4-(3-(1-methyl-1H-imidazol-2-yl)-3-oxoprop-1-en-1-yl)phenyl)-N-(3,4,5-trifluorophenyl)acetamide] | 22.7 | – | – | > 200 | > 200 | > 200 | > 200 | 13 ± 1 | remaining activity at 100 µM [12]: 20 to 60%; GI50, all leukemia cell lines [10]: upper nanomolar |
